Test results reported in ChEMBL document CHEMBL3870349, “Novel 3-methylindoline inhibitors of EZH2: Design, synthesis and SAR” (Bioorg Med Chem Lett, 2017).
pIC50: −log10 of the molar value. Values after ≈ are worked out from the molar mass of the structure shown.

Tests used:
[1] = target: Histone-lysine N-methyltransferase EZH2 (Homo sapiens, UniProt Q15910); assay: Inhibition of human wild type EZH2 using histone H3 as substrate after 1 hr in presence of 3H-SAM by filter paper detection analysis
Histone-lysine N-methyltransferase EZH2 (Homo sapiens, UniProt Q15910), sequence (Q15910 whole entry): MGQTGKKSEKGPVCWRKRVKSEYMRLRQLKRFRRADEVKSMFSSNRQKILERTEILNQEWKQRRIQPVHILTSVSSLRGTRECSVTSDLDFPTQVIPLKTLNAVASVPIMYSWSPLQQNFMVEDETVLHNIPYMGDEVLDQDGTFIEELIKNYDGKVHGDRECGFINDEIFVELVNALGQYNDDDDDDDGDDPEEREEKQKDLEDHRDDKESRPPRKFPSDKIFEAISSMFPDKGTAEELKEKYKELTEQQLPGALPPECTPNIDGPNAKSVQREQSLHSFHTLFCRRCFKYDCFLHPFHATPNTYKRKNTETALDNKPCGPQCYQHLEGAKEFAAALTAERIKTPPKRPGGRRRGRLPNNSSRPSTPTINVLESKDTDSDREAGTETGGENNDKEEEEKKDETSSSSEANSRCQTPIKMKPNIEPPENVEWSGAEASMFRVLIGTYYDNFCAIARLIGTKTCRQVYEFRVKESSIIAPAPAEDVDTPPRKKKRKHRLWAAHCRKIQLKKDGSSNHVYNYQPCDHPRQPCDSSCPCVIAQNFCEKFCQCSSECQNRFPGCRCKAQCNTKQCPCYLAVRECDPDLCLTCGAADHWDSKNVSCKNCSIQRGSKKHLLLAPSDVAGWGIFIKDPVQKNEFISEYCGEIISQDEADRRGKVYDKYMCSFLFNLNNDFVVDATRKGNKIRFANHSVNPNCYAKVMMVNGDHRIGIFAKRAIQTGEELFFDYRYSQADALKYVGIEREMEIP
How it was run: (§1)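 Each HMT complex was incubated with 3H-SAM (tritiated S-adenosyl-L-methionine) and histone H3 as substrate. An IC50 curve was generated for each compound.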

[2] = target: Histone-lysine N-methyltransferase EZH2 (Homo sapiens, UniProt Q15910, Y641F); assay: Inhibition of human EZH2 Y641F mutant using histone H3 as substrate after 1 hr in presence of 3H-SAM by filter paper detection analysis; how it was run: as §1
Histone-lysine N-methyltransferase EZH2 (Homo sapiens, UniProt Q15910, Y641F), sequence (Q15910 whole entry Y641F): as the sequence (Q15910 whole entry) above, with Y641F counted along it

[3] = target: T1, Histone-lysine N-methyltransferase EZH1 (Homo sapiens, UniProt Q92800); assay: Inhibition of human EZH1 complex using histone H3 as substrate after 1 hr in presence of 3H-SAM by filter paper detection analysis; how it was run: as §1
T1 sequence (Q92800 whole entry): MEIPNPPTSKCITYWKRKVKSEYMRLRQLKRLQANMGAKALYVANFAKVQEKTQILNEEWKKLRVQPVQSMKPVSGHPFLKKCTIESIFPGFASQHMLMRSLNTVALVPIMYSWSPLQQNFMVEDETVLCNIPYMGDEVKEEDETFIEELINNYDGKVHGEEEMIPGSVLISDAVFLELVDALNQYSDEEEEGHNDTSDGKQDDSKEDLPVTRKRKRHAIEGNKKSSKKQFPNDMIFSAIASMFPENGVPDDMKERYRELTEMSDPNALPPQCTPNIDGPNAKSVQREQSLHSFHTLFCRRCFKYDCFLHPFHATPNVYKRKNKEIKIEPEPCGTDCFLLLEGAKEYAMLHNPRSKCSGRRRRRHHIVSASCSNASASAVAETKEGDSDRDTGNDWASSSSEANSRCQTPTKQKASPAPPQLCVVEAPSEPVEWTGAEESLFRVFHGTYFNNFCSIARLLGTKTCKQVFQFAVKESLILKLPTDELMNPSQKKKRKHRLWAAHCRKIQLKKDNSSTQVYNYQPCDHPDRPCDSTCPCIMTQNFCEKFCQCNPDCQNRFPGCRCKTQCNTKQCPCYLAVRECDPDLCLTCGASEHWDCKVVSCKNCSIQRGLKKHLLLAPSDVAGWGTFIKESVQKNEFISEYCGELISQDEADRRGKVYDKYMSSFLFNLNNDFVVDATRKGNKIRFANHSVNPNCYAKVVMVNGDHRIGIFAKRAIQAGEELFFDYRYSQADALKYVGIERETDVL

[4] = Oxidative metabolic stability in human liver microsomes assessed as amount of parent compound remaining at 1 uM after 30 mins by LC-MS/MS; type: ADME; conditions: read-out: Stability
[5] = Kinetic solubility of compound in PBS buffer at pH 7.4 after 1 hr by micro-plate nephelometric analysis; type: physicochemical; conditions: read-out: Kinetic_solubility
[6] = Oxidative metabolic stability in mouse liver microsomes assessed as amount of parent compound remaining at 1 uM after 30 mins by LC-MS/MS; type: ADME; conditions: read-out: Stability

Compound | pIC50 [1] | pIC50 [2] | pIC50 [3] | other results
Cc1cc(C)c(CNC(=O)c2cc(-c3cnc(N4CCNCC4)nc3)cc3c2C(C)CN3C2CCOCC2)c(=O)[nH]1 (stereo in doubt; 45e2) | 5.67 |  |  | 
Cc1cc(C)c(CNC(=O)c2cc(-c3ccc(N4CCNCC4)nc3)cc3c2C(C)CN3C2CCCC2)c(=O)[nH]1 (stereo in doubt; 40e2) | 6.42 |  |  | 
Cc1cc(C)c(CNC(=O)c2cc(-c3ccc(N4CCNCC4)nc3)cc3c2C(C)CN3C2CCOCC2)c(=O)[nH]1 (stereo in doubt; 41e1) | 7.96 | 6.24 | 5.70 | remaining at 0.5 h, 1 µM [4]: 83%; solubility kinetic at 1 h [5]: 75 µM (≈ 41.8 µg/mL); remaining at 0.5 h, 1 µM [6]: 95%
Cc1cc(C)c(CNC(=O)c2cc(C#N)cc3c2C(C)CN3C(C)C)c(=O)[nH]1 (stereo in doubt; 27e2) | < 4.00 |  |  | 
Cc1cc(C)c(CNC(=O)c2cc(C#N)cc3c2CCN3C2CCCC2)c(=O)[nH]1 | 6.24 |  |  | 
Cc1cc(C)c(CNC(=O)c2cc(C#N)cc3c2C(C)CN3C2CCCC2)c(=O)[nH]1 (stereo in doubt; 28e2) | < 4.00 |  |  | 
Cc1cc(C)c(CNC(=O)c2cc(-c3ccc(N4CCNCC4)nc3)cc3c2C(C)CN3C2CCCC2)c(=O)[nH]1 (stereo in doubt; 40e1) | 7.68 | 6.30 | 5.87 | 
Cc1cc(C)c(CNC(=O)c2cc(C#N)cc3c2C(C)CN3C2CCCC2)c(=O)[nH]1 (stereo in doubt; 28e1) | 7.57 | 6.73 | 5.35 | 
Cc1cc(C)c(CNC(=O)c2cc(-c3ccc(N4CCNCC4)nc3)cc3c2C(C)CN3C2CCOCC2)c(=O)[nH]1 (stereo in doubt; 41e2) | 5.67 |  |  | 
CCN(c1cc(-c2ccc(CN3CCOCC3)cc2)cc(C(=O)NCc2c(C)cc(C)[nH]c2=O)c1C)C1CCOCC1 [TAZEMETOSTAT] |  |  |  | remaining at 0.5 h, 1 µM [4]: 25%; solubility kinetic at 1 h [5]: 28 µM (≈ 16 µg/mL); remaining at 0.5 h, 1 µM [6]: 39%
Cc1cc(C)c(CNC(=O)c2cc(C#N)cc3c2C(C)CN3C(C)C)c(=O)[nH]1 (stereo in doubt; 27e1) | 7.06 | 6.32 | 5.11 | 
Cc1cc(C)c(CNC(=O)c2cc(-c3cnc(N4CCNCC4)nc3)cc3c2C(C)CN3C2CCOCC2)c(=O)[nH]1 (stereo in doubt; 45e1) | 7.01 |  |  | 
Cc1cc(C)c(CNC(=O)c2cc(C#N)cc3c2CCN3C(C)C)c(=O)[nH]1 | 4.58 |  |  | 
Cc1cc(C)c(CNC(=O)c2cc(-c3cnc(N4CCNCC4)c4ccccc34)cc3c2C(C)CN3C2CCOCC2)c(=O)[nH]1 (stereo in doubt; 36e2) | 6.27 |  |  | 
Cc1cc(C)c(CNC(=O)c2cc(C#N)cc3c2CCN3C2CCOCC2)c(=O)[nH]1 | 4.80 |  |  | 
Cc1cc(C)c(CNC(=O)c2cc(-c3cnc(N4CCNCC4)c4ccccc34)cc3c2C(C)CN3C2CCOCC2)c(=O)[nH]1 (stereo in doubt; 36e1) | 7.77 | 6.52 | 5.81 | 

Second part, led by results:

pIC50 [1] | pIC50 [2] | pIC50 [3] | Compound | other results
5.16 |  |  | Cc1cc(C)c(CNC(=O)c2cc(-c3ccc(CN4CCOCC4)cc3)cc3c2C(C)CN3C2CCOCC2)c(=O)[nH]1 (stereo in doubt; 34e2) | 
4.82 |  |  | Cc1cc(C)c(CNC(=O)c2cc(-c3ccc(CN4CCOCC4)cc3)cc3c2C(C)CN3CC2CC2)c(=O)[nH]1 (stereo in doubt; 31e2) | 
5.97 |  |  | Cc1cc(C)c(CNC(=O)c2cc(-c3ccc(N4CCNCC4)nc3)cc3c2C(C)CN3C(C)C)c(=O)[nH]1 (stereo in doubt; 39e2) | 
5.38 |  |  | Cc1cc(C)c(CNC(=O)c2cc(-c3ccc(CN4CCOCC4)cc3)cc3c2C(C)CN3C(C)C)c(=O)[nH]1 (stereo in doubt; 30e2) | 
7.77 | 6.21 | 5.73 | Cc1cc(C)c(CNC(=O)c2cc(-c3ccc(N4CCNCC4)nc3)cc3c2C(C)CN3C(C)C)c(=O)[nH]1 (stereo in doubt; 39e1) | 
6.63 |  |  | Cc1cc(C)c(CNC(=O)c2cc(-c3ccc(CN4CCOCC4)cc3)cc3c2CCN3C2CCOCC2)c(=O)[nH]1 | 
7.62 | 6.04 | 5.58 | Cc1cc(C)c(CNC(=O)c2cc(-c3ccc(CN4CCOCC4)cc3)cc3c2C(C)CN3C2CCCC2)c(=O)[nH]1 (stereo in doubt; 33e1) | 
6.43 |  |  | Cc1cc(C)c(CNC(=O)c2cc(-c3ccc(CN4CCOCC4)cc3)cc3c2C(C)CN3CC2CC2)c(=O)[nH]1 (stereo in doubt; 31e1) | 
7.33 | 6.29 | 5.57 | Cc1cc(C)c(CNC(=O)c2cc(-c3ccc(CN4CCOCC4)cc3)cc3c2C(C)CN3C(C)C)c(=O)[nH]1 (stereo in doubt; 30e1) | 
6.35 |  |  | Cc1cc(C)c(CNC(=O)c2cc(-c3ccc(CN4CCOCC4)cc3)cc3c2C(C)CN3C2CCCC2)c(=O)[nH]1 (stereo in doubt; 33e2) | 
7.54 | 6.01 | 5.48 | Cc1cc(C)c(CNC(=O)c2cc(-c3ccc(CN4CCOCC4)cc3)cc3c2C(C)CN3C2CCOCC2)c(=O)[nH]1 (stereo in doubt; 34e1) | remaining at 0.5 h, 1 µM [4]: 62%; solubility kinetic at 1 h [5]: 75 µM (≈ 42.8 µg/mL); remaining at 0.5 h, 1 µM [6]: 58%
